From PubChem BioAssay AID2611 (Broad Institute, 2010)
pEC50: −log10 of the molar value.

System: BJeLR fibroblasts viability, Alamar Blue fluorescence, 48 h
Test: viability loss in RAS-dependent TERT BJ cells – cell-based, alamar blue fluorescence, powder samples, dose response (AID 2611)
Method in brief: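 Schedule: 48 h compound treatment, ~16 h dye step; Measured by: Alamar blue fluorescence, excitation 544 nm, emission 590 nm; Measure: viable cell number from alamar blue conversion signal.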

SMILES	pEC50
COC(=O)[C@@H]1Cc2c([nH]c3ccccc23)C(C)(C)N1C(=O)CCl	5.21
COc1ccc(N(C(=O)CCl)C(C(=O)NCCc2ccccc2)c2cccs2)cc1 (centres undefined)	5.65
COc1cccc(N(C(=O)CCl)C(C(=O)NCCc2ccccc2)c2cccs2)c1 (centres undefined)	5.49
CCOc1ccc(Nc2nc(N)nc(CCl)n2)cc1	5.54
Cc1ccc(C2CC(c3cccs3)=NN2C(=O)CCl)cc1 (centres undefined)	5.34
Cc1ccc(N(C(=O)CCl)C(C(=O)NC2CCCCC2)c2cccnc2)cc1C (centres undefined)	5.64
O=C(CCl)N=c1sccn1Cc1ccccc1Cl	4.92
COc1ccc(N(C(=O)CCl)C(C(=O)NCCc2ccccc2)c2cccs2)cc1Cl (centres undefined)	5.61
Nc1nc(CCl)nc(Nc2ccc3ccccc3c2)n1	5.69
COc1ccc(C(C(=O)NC2CCCCC2)N(C(=O)CCl)c2cccc(Cl)c2)cc1 (centres undefined)	5.47
COc1ccc(C(C(=O)NC2CCCCC2)N(C(=O)CCl)c2ccc(C)cc2)cc1 (centres undefined)	5.12
C=CCOc1ccccc1CN(C(=O)CCl)c1ccc2c(c1)OCO2	4.73
CCCCCCCN(C(=O)CCl)c1cccc(C)c1	5.24
COc1ccc(CN(CCC(c2ccccc2)c2ccc(OC(C)C)cc2)C(=O)CCl)cc1OC (centres undefined)	5.57
